The source of these data is ChEMBL document CHEMBL2062436, “Design, synthesis, and antiviral evaluation of purine-β-lactam and purine-aminopropanol hybrids” (J Med Chem, 2012).

The subject of data set [1] is unidentified influenza virus. As to the kind of experiment: Antiviral activity against unidentified influenza virus assessed as inhibition of virus-induced cytopathic effect by cell-based assay. The data set is classed as functional, organism-based.
In data set [2] the test system is Human immunodeficiency virus 1. The data set can be described thus: Antiviral activity against Human immunodeficiency virus 1 3B infected in MT4 cells by fluorescence analysis. The data set is classed as functional, organism-based.
The subject of a further data set is dengue virus type 2. The data set can be described thus: Antiviral activity against Dengue virus 2 assessed as inhibition of virus-induced cytopathic effect by cell-based assay. The data set is classed as functional, organism-based. For orientation: Protection from cytopathic effect is a common read-out in antiviral testing.
A further data set relates to Hepatitis C virus. The data set can be described thus: Antiviral activity against Hepatitis C virus infected in […] cells by luciferase assay. The data set is classed as functional, organism-based. To be noted: Hepacivirus hominis.
Data set [3] in a line: Selectivity index, ratio of CC50 for host cell to EC50 for Coxsackievirus. The method, boiled down:
(§1)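 SI calculated as CC50/EC50. CC50 is the 50% cytotoxic concentration in host cells. EC50 is the concentration giving 50% inhibition of the virus-reduced signal versus uninfected cell controls.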

The test system of a further data set is Coxsackievirus. As to the kind of experiment: Antiviral activity against Coxsackievirus assessed as inhibition of virus-induced cytopathic effect by cell-based assay. The data set is classed as functional, organism-based. The method, boiled down:
(§2)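 EC50 taken as the compound concentration giving 50% inhibition of the virus-reduced cell signal, relative to uninfected cell controls.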

A short description of data set [4]: Selectivity index, ratio of CC50 for host cell to EC50 for Chikungunya virus. The procedure, abridged: as §1
In the next data set the test system is Chikungunya virus. As to the kind of experiment: Antiviral activity against Chikungunya virus assessed as inhibition of virus-induced cytopathic effect by cell-based assay. The data set is classed as functional. The procedure, abridged:
as §2

Data set [5] in a line: Selectivity index, ratio of CC50 for HeLa cells to EC50 for Human respiratory syncytial virus. The format is toxicity, cell-based. The note with it: read-out: Ratio CC50/EC50. The method, boiled down:
(§3)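 Ratio of CC50 to EC50. CC50 is the 50% cytotoxic concentration. EC50 is the concentration giving 50% inhibition of the virus-reduced signal relative to the uninfected cell control.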

Data set [6] is described as follows: Cytotoxicity against human HeLa cells by luminescence assay. The format is cell-based.
The subject of a further data set is Human orthopneumovirus. As to the kind of experiment: Antiviral activity against Human respiratory syncytial virus infected in HeLa cells. The data set is classed as functional, organism-based.
The subject of another data set is Cytomegalovirus. As to the kind of experiment: Antiviral activity against Cytomegalovirus infected in human Hel299 cells. The note with it: Human betaherpesvirus 5, HEL 299. The format is functional, organism-based.
The nature of data set [7]: Cytotoxicity human HEL299 cells by resazurin assay. The data set is classed as cell-based, HEL 299.
Data set [8] is described as follows: Selectivity index, ratio of CC50 for Hel299 cells to EC50 for Cytomegalovirus. To be noted: human, read-out: Ratio CC50/EC50. The format is toxicity, cell-based. The procedure, abridged: as §3
Data set [9] in a line: Selectivity index, ratio of CC50 for HepG2 cells to EC50 for Hepatitis B virus. The format is toxicity, cell-based. The note with it: human, read-out: Ratio CC50/EC50. The method, boiled down:
as §3

Data set [10] can be described thus: Cytotoxicity against human HepG2 cells by resazurin assay. The format is cell-based. In general terms: Alamar Blue is a resazurin reagent that responds to reducing activity.
A further data set has as its system Hepatitis B virus. The data set can be described thus: Antiviral activity against Hepatitis B virus infected in HepG2(2.2.15) by PCR analysis. The data set is classed as functional, organism-based.

Active and inactive are the calls of the source. The rule behind the calls is not given here. Bounds are passed on as bounds.

Take `CC(C)N1C(=O)[C@H](CCn2cnc3c(NCc4ccccc4)ncnc32)[C@H]1c1ccccc1` (relative stereo): the outcome (in data set [1]; in data set [2]; with dengue virus type 2; in the data set with Hepatitis C virus) was inactive.

`OC[C@@H](Oc1ccccc1)[C@H](NCCCn1cnc2c(NCc3ccccc3)ncnc21)c1ccccc1` (relative stereo): the outcome (in data set [1]; in data set [2]; in the data set with dengue virus type 2; in the data set on Hepatitis C virus) was inactive.

`CO[C@@H]1C(=O)N(CCCn2cnc3c(NCc4ccccc4)ncnc32)[C@@H]1c1ccc(C(C)C)cc1` (relative stereo): the result (in [1]; in data set [2]; in the data set on dengue virus type 2; in the data set on Hepatitis C virus) was inactive.

On to `CC(C)N1C(=O)[C@H](CCn2cnc3c(OCc4ccccc4)ncnc32)[C@H]1c1ccccc1` (relative stereo), for which the outcome (in [1]; in [2]; in the data set on dengue virus type 2; in the data set with Hepatitis C virus) was inactive. Moreover, the “Ratio CC50/EC50” value in [3] was determined as 11.55. The EC50 (usually the concentration at which the effect is half-maximal) in the data set with Coxsackievirus turned out to be 4.17 µM.

For `CO[C@H](CO)[C@H](NCCCn1cnc2c(NCc3ccccc3)ncnc21)c1ccc(C(C)C)cc1` (relative stereo), the result (in data set [1]; in data set [2]; in the data set with dengue virus type 2; with Hepatitis C virus) was inactive.

For `O=C1[C@H](CCn2cnc3c(OCc4ccccc4)ncnc32)[C@@H](c2ccccc2)N1Cc1ccccc1`, the outcome (in data set [1]; in data set [2]; in the data set with dengue virus type 2; in the data set with Hepatitis C virus) was inactive.

As for `O=C1[C@@H](Oc2ccccc2)[C@@H](c2ccccc2)N1CCCn1cnc2c(NCc3ccccc3)ncnc21` (relative stereo), the “Ratio CC50/EC50” value in data set [4] is listed as >5.75; in data set [3], >28.09. Further, the result (in data set [1]; in data set [2]; in the data set with dengue virus type 2; with Hepatitis C virus) was inactive. For the same molecule, the EC50 in the data set on Chikungunya virus was found to be 17.1 µM; in the data set on Human orthopneumovirus, 8.05 µM; in the data set on Coxsackievirus, 3.56 µM. For the same molecule, the selectivity ratio in data set [5] turned out to be 5.79. Further, the midpoint of cytotoxicity in data set [6], the CC50, lay at 46.6 µM.

In the case of `O=C1[C@@H](Oc2ccccc2)[C@@H](c2ccccc2)N1CCn1cnc2c(NCc3ccccc3)ncnc21` (relative stereo), the outcome (in data set [1]; in data set [2]; with dengue virus type 2; with Hepatitis C virus) was inactive.

Take `O=C1[C@@H](OCc2ccccc2)[C@@H](c2ccc(Cl)cc2Cl)N1CCCn1cnc2c(NCc3ccccc3)ncnc21` (relative stereo): the outcome (in data set [1]; in data set [2]; with dengue virus type 2; with Hepatitis C virus) was inactive. Besides, the selectivity ratio in data set [5] was found to be 17.9. In data set [6], the CC50 (commonly the concentration that lowers cell viability or growth by half) was determined as 40.1 µM. Further, the EC50 with Human orthopneumovirus turned out to be 2.24 µM.

With `CC(C)N1C(=O)[C@H](CCCn2cnc3c(NCc4ccccc4)ncnc32)[C@H]1c1ccccc1F` (relative stereo), the result (in [1]; in [2]; in the data set on dengue virus type 2; in the data set with Hepatitis C virus) was inactive. For the same molecule, the selectivity ratio in data set [5] worked out at 9.71. This molecule came in with a CC50 in [6] of 75.6 µM. This molecule also returned an EC50 in the data set on Human orthopneumovirus of 7.79 µM.

On to `CC(C)N[C@H](c1ccccc1F)[C@H](CO)CCCn1cnc2c(NCc3ccccc3)ncnc21` (relative stereo), for which the outcome (in data set [1]; in data set [2]; with dengue virus type 2; in the data set with Hepatitis C virus) was inactive. In [5], the selectivity ratio was > 4.25. Also, the CC50 in data set [6] was > 100 µM. In the data set on Human orthopneumovirus, this molecule registered an EC50 of 23.6 µM.

For the molecule `O=C1[C@@H](Oc2ccccc2)[C@@H](c2ccc(Cl)cc2)N1CCn1cnc2c(NCc3ccccc3)ncnc21` (relative stereo), the outcome (in [1]; in data set [2]; in the data set on dengue virus type 2; in the data set on Hepatitis C virus) was inactive.

Take `CC(C)N[C@H](c1ccccc1)[C@H](CO)CCn1cnc2c(NCc3ccccc3)ncnc21` (relative stereo): the result (in data set [1]; in data set [2]; in the data set with dengue virus type 2; with Hepatitis C virus) was inactive.

In the case of `CCCN[C@H](c1ccccc1)[C@H](CO)CCCn1cnc2c(NCc3ccccc3)ncnc21` (relative stereo), the result (in data set [1]; in [2]; in the data set on dengue virus type 2; in the data set with Hepatitis C virus) was inactive.

As for `O=C1[C@@H](Oc2ccccc2)[C@@H](c2ccccc2)N1CCCn1cnc2c(OCc3ccccc3)ncnc21` (relative stereo), the outcome (in data set [1]; in data set [2]; in the data set with dengue virus type 2; in the data set on Hepatitis C virus) was inactive. In addition, the EC50 stood at 17.2 µM in the data set on Cytomegalovirus and 2.94 µM in the data set with Coxsackievirus. The CC50 in data set [7] was found to be 70.8 µM. Also, the “Ratio CC50/EC50” value in [3] is on record as >34.05. Further, in data set [8], the selectivity ratio was 4.13.

On to `OC[C@@H](Oc1ccccc1)[C@H](NCCn1cnc2c(NCc3ccccc3)ncnc21)c1ccc(Cl)cc1` (relative stereo), for which the selectivity ratio in data set [9] stood at 9.19; in [5], 4.29. In addition, in data set [4], the “Ratio CC50/EC50” value is reported as 6.19. Moreover, the outcome (in data set [1]; in data set [2]; in the data set with dengue virus type 2; in the data set on Hepatitis C virus) was inactive. The CC50 in data set [10] was 31.9 µM; in data set [6], 8.23 µM. For the same molecule, the results for the EC50 in the data set on Chikungunya virus, in the data set on Human orthopneumovirus and in the data set with Hepatitis B virus were 11.5 µM, 1.92 µM and 3.47 µM, respectively.

Consider `CCCN1C(=O)[C@H](CCCn2cnc3c(NCc4ccccc4)ncnc32)[C@H]1c1ccccc1` (relative stereo), for which the result (in data set [1]; in [2]; in the data set with dengue virus type 2; in the data set with Hepatitis C virus) was inactive. Besides, the values for the EC50 in the data set with Cytomegalovirus and in the data set with Coxsackievirus were 7.16 µM and 2.77 µM, respectively. Further, the cytotoxic concentration (CC50) in data set [7] came to 30.7 µM. Moreover, in data set [3], the “Ratio CC50/EC50” value turned out to be 17.11. For the same molecule, the selectivity ratio in data set [8] was determined as 4.29.

Regarding `COc1ccccc1[C@@H]1[C@H](Oc2ccccc2)C(=O)N1CCn1cnc2c(NCc3ccccc3)ncnc21` (relative stereo), the “Ratio CC50/EC50” value in data set [4] turned out to be 4.53. Moreover, the result (in data set [1]; in data set [2]; in the data set on dengue virus type 2; with Hepatitis C virus) was inactive. Besides, in the data set on Chikungunya virus, the EC50 is 13 µM.

Consider `OC[C@@H](OCc1ccccc1)[C@H](NCCCn1cnc2c(NCc3ccccc3)ncnc21)c1ccc(Cl)cc1Cl` (relative stereo), for which the outcome (in data set [1]; in data set [2]; in the data set with dengue virus type 2; in the data set with Hepatitis C virus) was inactive.

`O=C1[C@@H](OCc2ccccc2)[C@@H](c2ccccc2)N1CCn1cnc2c(NCc3ccccc3)ncnc21` (relative stereo): the selectivity ratio in [9] turned out to be 4.52. The outcome (in data set [1]; in data set [2]; in the data set with dengue virus type 2; in the data set with Hepatitis C virus) was inactive. In addition, the CC50 in [10] is > 50 µM. In the data set on Hepatitis B virus, this molecule returned an EC50 of 11.1 µM.
